Laboratory results as given in ChEMBL document CHEMBL2177084, “Discovery of salermide-related sirtuin inhibitors: binding mode studies and antiproliferative effects in cancer cells including cancer stem cells” (J Med Chem, 2012).
The source made the active and inactive calls. The calls are words filed in the database; no cut-off is given here.

Tests used:
U-937 [1] = test: Induction of apoptosis in human U937 cells at 50 uM after 45 hrs by flow cytometry; assay type: functional, cell-based
Outline: (§1)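 Apoptosis was taken as the pre-G1 peak after propidium iodide staining in hypotonic citrate/Triton buffer (30 min, dark) and flow cytometry. Triplicate experiments.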

U-937 [2] = test: Induction of apoptosis in human U937 cells at 5 uM after 45 hrs by flow cytometry; assay type: functional, cell-based; outline: as §1
MOLT-4 [3] = test: Antiproliferative activity against human MOLT4 cells at 100 uM after 24 to 72 hrs by MTT assay; assay type: functional, cell-based
Outline: (§2)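 Cells exposed to compound for 24, 48 and 72 h; growth inhibition read by MTT and expressed as percentage antiproliferative activity.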

[4] = biological target: T1, NAD-dependent protein deacetylase sirtuin-1 (Homo sapiens) (UniProt Q96EB6); test: Inhibition of human N-terminal GST-tagged SIRT1 expressed in Escherichia coli using Arg-His- Lys-Lys(Ac) as substrate after 1 hr by Fluor de Lys fluorescence based assay
T1 sequence (whole entry): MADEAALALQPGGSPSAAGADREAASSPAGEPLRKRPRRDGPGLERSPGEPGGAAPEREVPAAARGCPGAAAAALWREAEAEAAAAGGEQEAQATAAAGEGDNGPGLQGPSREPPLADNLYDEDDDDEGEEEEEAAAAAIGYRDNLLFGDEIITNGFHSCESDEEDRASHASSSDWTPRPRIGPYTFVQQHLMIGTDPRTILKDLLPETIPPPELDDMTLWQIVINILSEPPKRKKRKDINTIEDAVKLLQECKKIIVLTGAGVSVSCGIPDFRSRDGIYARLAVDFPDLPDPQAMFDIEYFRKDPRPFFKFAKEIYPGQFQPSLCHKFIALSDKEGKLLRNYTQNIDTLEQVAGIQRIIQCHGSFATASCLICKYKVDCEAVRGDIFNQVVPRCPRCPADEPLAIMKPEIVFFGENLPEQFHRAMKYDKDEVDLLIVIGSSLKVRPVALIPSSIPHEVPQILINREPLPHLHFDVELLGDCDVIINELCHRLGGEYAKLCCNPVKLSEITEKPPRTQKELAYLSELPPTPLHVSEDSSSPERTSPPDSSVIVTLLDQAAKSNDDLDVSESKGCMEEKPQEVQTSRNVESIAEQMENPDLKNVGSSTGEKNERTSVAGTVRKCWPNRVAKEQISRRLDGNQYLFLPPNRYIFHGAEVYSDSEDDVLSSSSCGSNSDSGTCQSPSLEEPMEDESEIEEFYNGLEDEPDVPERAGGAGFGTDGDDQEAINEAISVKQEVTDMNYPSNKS
Outline: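 Recombinant full-length human sirtuin expressed in E. coli was incubated 1 h at 37 °C with p53-derived AMC-conjugated acetyl-peptide (SIRT1: Arg-His-Lys-Lys(Ac); SIRT2: Gln-Pro-Lys-Lys(Ac); […]) and NAD+ ([…]). The reaction was stopped and developed with developer containing 2 mM nicotinamide, and fluorescence read at ex 360/em 460 nm. Compound fluorescence was subtracted using an enzyme-free counter assay. Triplicate.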

[5] = Cytotoxicity against human 30PT cells after 72 hrs by celltiter-glo luminescent assay; assay type: functional
Outline: (§3)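 Patient-derived CSC spheroids were dissociated, plated at 2000–3000 viable cells, and held 24 h at 37 °C in 5% CO2. They were then treated 72 h with eight 1:3 serial dilutions (0.023–50 μM), with 0.1% DMSO as control, in triplicate. Viability was read by CellTiter-Glo luminescence relative to DMSO, and CC50 was obtained by 4-parameter logistic fit (mean of three experiments).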

U-937 [6] = test: Granulocytic differentiation in human U937 cells assessed as increase of CD11c cells at 25 uM after 40 hrs by FACS analysis relative to control; assay type: functional
Outline: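 U937 cells treated 40 h at 25 μM, then stained with PE-conjugated anti-CD11c (PE mouse IgG1 as isotype control) for 30 min at 4 °C in the dark. Cells were washed in PBS and taken up in PBS with 0.25 μg/mL propidium iodide. Differentiation = CD11c-positive cells minus PI-positive dead cells, by FACS.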

[7] = Cytotoxicity against human CRO cells at 50 uM after 72 hrs by celltiter-glo luminescent assay; assay type: functional; outline: as §3
[8] = (§4) Cytotoxicity against human CRC 1.1 cells at 50 uM after 72 hrs by celltiter-glo luminescent assay; assay type: functional; outline: as §3
U-937 [9] = test: Induction of apoptosis in human U937 cells after 45 hrs by flow cytometry; assay type: functional; parameters: concentration or dose not given beside the values; outline: as §1
U-937 [10] = test: Cell cycle arrest in human U937 cells at 25 uM after 40 hrs by flow cytometry; assay type: functional, cell-based
Homo sapiens = species on record: Homo sapiens; test: as §4; assay type: functional; outline: as §3
[11] = Cytotoxicity against human 30P cells at 50 uM after 72 hrs by celltiter-glo luminescent assay; assay type: functional; outline: as §3
[12] = Cytotoxicity against human 30PT cells at 50 uM after 72 hrs by celltiter-glo luminescent assay; assay type: functional; outline: as §3
MOLT-4 [13] = test: Antiproliferative activity against human MOLT4 cells at 25 uM after 24 to 72 hrs by MTT assay; assay type: functional, cell-based; outline: as §2
[14] = Cytotoxicity against human CRC 1.1 cells after 72 hrs by celltiter-glo luminescent assay; assay type: functional; outline: as §3
RKO [15] = test: Antiproliferative activity against human RKO cells at 50 uM after 24 to 72 hrs by MTT assay; assay type: functional, cell-based; outline: as §2
[16] = Cytotoxicity against human 30P cells after 72 hrs by celltiter-glo luminescent assay; assay type: functional; outline: as §3
MOLT-4 [17] = test: Antiproliferative activity against human MOLT4 cells at 50 uM after 24 to 72 hrs by MTT assay; assay type: functional, cell-based; outline: as §2
MDA-MB-231 [18] = test: Antiproliferative activity against human MDA-MB-231 cells at 50 uM after 24 to 72 hrs by MTT assay; assay type: functional, cell-based; outline: as §2
[19] = Cytotoxicity against human CRO cells after 72 hrs by celltiter-glo luminescent assay; assay type: functional; outline: as §3
MOLT-4 [20] = test: Antiproliferative activity against human MOLT4 cells at 100 uM by MTT assay; assay type: functional, cell-based; settings: TDE = time-dependent effect; outline: as §2
U-937 [21] = test: Cell cycle arrest in human U937 cells assessed as accumulation at G1 phase at 25 uM after 40 hrs by flow cytometry; assay type: functional, cell-based
MDA-MB-231 [22] = test: Antiproliferative activity against human MDA-MB-231 cells at 25 uM after 24 to 72 hrs by MTT assay; assay type: functional, cell-based; outline: as §2
RKO [23] = test: Antiproliferative activity against human RKO cells at 25 uM after 24 to 72 hrs by MTT assay; assay type: functional, cell-based; outline: as §2
[24] = in the assay text read “40 hrs” for “45 hrs”
[25] = in the assay text read “after 40 hrs” for “after 45 hrs”

| SMILES | Activity (U-937 [1]) | Activity (U-937 [2]) | Activity (MOLT-4 [3]) | inhibition [4] | CC50 [5] [µM] | inhibition at 50 µM [7] [%] | Activity (MOLT-4 [13]) | CC50 [14] [µM] | CC50 [16] [µM] | Activity (U-937 [9]; [25]) [%] | other results |
| --- | --- | --- | --- | --- | --- | --- | --- | --- | --- | --- | --- |
| CC(NS(=O)(=O)c1ccccc1/N=C/c1c(O)ccc2ccccc12)c1ccccc1 (stereo not given) | Active | inactive | Active | Active | – | – | – | – | – | – | – |
| N#C/C(=C\c1ccc(-c2cc(Cl)ccc2Cl)o1)C(=O)Nc1cccc2ncccc12 | – | – | – | – | 9.6 | 50 | – | – | – | – | Activity (U-937 [6]): inactive; inhibition at 50 µM [8]: 50%; Activity (U-937 [9]; [24]): inactive; Activity (U-937 [10]): inactive |
| NC(=O)C1CCCc2c1[nH]c1ccc(Cl)cc21 (stereo not given) | – | – | – | – | – | 20 | – | – | – | – | Activity (U-937 [6]): inactive; inhibition (Homo sapiens): inactive; Activity (U-937 [9]; [24]): inactive; inhibition at 50 µM [11]: 10%; Activity (U-937 [10]): inactive; inhibition at 50 µM [12]: 20% |
| CC(CSc1cccc(/N=C/c2c(O)ccc3ccccc23)c1)c1ccccc1 (stereo not given) | Active | inactive | – | – | 15.6 | – | Active | 20 | 15.5 | – | Activity (RKO [15]): Active; Activity (MOLT-4 [17]): Active; Activity (MDA-MB-231 [18]): Active; CC50 [19]: 14.5 µM |
| CC(NS(=O)(=O)c1ccc(/N=C/c2c(O)ccc3ccccc23)cc1)c1ccccc1 (stereo not given) | Active | inactive | Active | – | – | – | – | – | – | – | – |
| CC(CSc1ccc(/N=C/c2c(O)ccc3ccccc23)cc1)c1ccccc1 (stereo not given) | Active | inactive | Active | – | – | – | – | – | – | 90 | – |
| CC(NC(=O)c1ccccc1/N=C/c1c(O)ccc2ccccc12)c1ccccc1 (stereo not given) [SIRTINOL] | Active | inactive | – | Active | – | – | – | – | – | 47 | – |
| CC(C[S+]([O-])c1ccccc1/N=C/c1c(O)ccc2ccccc12)c1ccccc1 (stereo not given) | Active | inactive | Active | – | – | 33 | Active | – | – | – | Activity (MOLT-4 [20]): tde; inhibition at 50 µM [8]: 46%; inhibition at 50 µM [11]: 42%; inhibition at 50 µM [12]: 39% |
| CC(C(=O)Nc1cccc(/N=C/c2c(O)ccc3ccccc23)c1)c1ccccc1 (stereo not given) [SALERMIDE] | Active | inactive | Active | – | 36.5 | – | Active | 9.7 | 41 | 70 | Activity (RKO [15]): Active; Activity (U-937 [21]): Active; Activity (MOLT-4 [20]): tde; Activity (MOLT-4 [17]): Active; Activity (MDA-MB-231 [18]): Active; Activity (MDA-MB-231 [22]): Active; Activity (RKO [23]): Active; CC50 [19]: 6.7 µM |
| CC(CS(=O)(=O)c1ccc(/N=C/c2c(O)ccc3ccccc23)cc1)c1ccccc1 (stereo not given) | Active | inactive | Active | Active | – | – | – | 34 | 30.2 | – | Activity (U-937 [21]): Active |
